Data taken from publication PMC3737387 (Nuclear medicine and biology, 2013).
“And” between values parts separate entries of the source, which are not always exact repeats. Equal values may be shown once.

Experiments:
FAAH [1] = settings: previously reported; cited from earlier work
FAAH [2] = settings: rodents; cited from earlier work
FAAH [3] = settings: URB597 2 mg/kg ip; cited from earlier work
FAAH [4] = settings: Phase II crossover study, pain associated with osteoarthritis; cited from earlier work
FAAH [5] = settings: rodents, cited from earlier work
FAAH [6] = molecular target: T1, FAAH (Rattus norvegicus, UniProt P97612); assay: Pharmacological blocking of [^11C]PF-04457845 uptake in rat brain; assay type: in vivo; settings: control vs URB597 (2 mg/kg ip) pretreated group; 40 min post injection
T1 sequence (P97612 1-579): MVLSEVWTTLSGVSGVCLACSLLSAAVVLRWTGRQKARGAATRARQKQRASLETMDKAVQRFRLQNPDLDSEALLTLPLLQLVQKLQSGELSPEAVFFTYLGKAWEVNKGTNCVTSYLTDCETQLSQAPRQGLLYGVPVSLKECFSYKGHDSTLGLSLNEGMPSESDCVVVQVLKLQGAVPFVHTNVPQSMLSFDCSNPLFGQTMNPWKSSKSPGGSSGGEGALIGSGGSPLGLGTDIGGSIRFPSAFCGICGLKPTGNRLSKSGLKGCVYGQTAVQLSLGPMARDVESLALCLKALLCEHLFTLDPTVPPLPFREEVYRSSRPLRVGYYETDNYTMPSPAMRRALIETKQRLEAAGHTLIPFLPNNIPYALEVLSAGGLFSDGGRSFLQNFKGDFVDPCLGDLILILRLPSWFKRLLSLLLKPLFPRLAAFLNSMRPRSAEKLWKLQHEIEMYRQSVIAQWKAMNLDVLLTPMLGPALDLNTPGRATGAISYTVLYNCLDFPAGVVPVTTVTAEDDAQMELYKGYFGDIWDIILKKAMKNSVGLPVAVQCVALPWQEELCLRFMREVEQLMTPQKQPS

[7] = Ex vivo biodistribution of [^11C]PF-04457845 in conscious rat brain and plasma; settings: for Ex vivo biodistribution, Cerebellum / Ex vivo biodistribution, Cortex / Ex vivo biodistribution, Hypothalamus / Ex vivo biodistribution, Plasma / Ex vivo biodistribution, Rest of Brain: n = 4
[8] = HPLC analysis of plasma metabolites; assay type: in vivo; settings: rat
In short: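 Heparinized rat trunk blood is centrifuged, and the plasma is acidified with 20% (v/v) of 50% aqueous acetic acid. It is loaded onto an HLB capture column, eluted with 1% acetonitrile (2 mL/min, 4 min), then backflushed with 60% acetonitrile/water + 0.1 N ammonium formate (pH 4) onto C18. Detection is by coincidence-mode radio-flow. Eluent switches to 100% ethanol after the parent to detect lipophilic metabolites. Peaks are decay-corrected and integrated.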

FAAH [9] = molecular target: T1, FAAH; assay: Irreversible binding of [^11C]PF-04457845 to FAAH in the rat brain; assay type: in vivo

For `O=[11C](NC1CCCCC1)Oc1ccc(O)c(-c2ccccc2)c1` [[^11C]CURB, [^11C-carbonyl]-6-hydroxy-[1,1′-biphenyl]-3-yl-cyclohexylcarbamate], the “level of specific binding” value (FAAH [1]) is given as 80%.

In the case of `COc1ccc(NC(=O)Oc2ccc[11c](-c3ccccc3)c2)cc1` [[^11C]1,1′-biphenyl-3-yl-(4-methoxyphenyl)carbamate], the brain uptake (FAAH [2]) is listed as “low brain uptake” and the specific binding (FAAH [2]) is listed as “no detectable specific binding”.

In the case of `NC(=O)c1cccc(-c2cccc(OC(=O)NC3CCCCC3)c2)c1` [URB597, 3′-carbamoyl-[1,1′-biphenyl]-3-yl-cyclohexylcarbamate], the “FAAH enzyme inactivated in rodent brains” value (FAAH [3]) is given as > 90% and 90%.

For `O=C(Nc1cccnn1)N1CCC(=Cc2cccc(Oc3ccc(C(F)(F)F)cn3)c2)CC1` [PF-04457845], the analgesic effect (FAAH [4]) is given as “did not induce an analgesic effect” and the “endocannabinoid levels in blood” value (FAAH [4]) is given as “modulate endocannabinoid levels in blood”.

In the case of `O=C(Nc1cccnn1)N1CCC(=Cc2cccc(Oc3ccc(OCC[18F])cn3)c2)CC1` [[^18F]PF-9811, 4-(3-((5-(2-[^18F]fluoroethoxy)pyridine-2-yl)oxy)benzylidene)-N-(pyridazin-3-yl)piperidine-1-carboxamide], the “brain uptake in the cortex” value (FAAH [5]; 90 min) is given as 0.8 SUV and the “specific to non-specific binding ratios” value (FAAH [5]) is given as 2.3 – 2.6.

With `O=C(Nc1cccnn1)N1CCC(=Cc2cccc(Oc3ccc(C(F)(F)F)cn3)c2)CC1` [[^11C]PF-04457845] the “specific to non-specific binding ratio, cerebellum” value (FAAH [6]) was 3.4, the “specific to non-specific binding ratio, cortex” value (FAAH [6]) was 4.2 and the “specific to non-specific binding ratio, hypothalamus” value (FAAH [6]) was 2.5. For the same compound, the brain uptake ([7]; conscious rats, tail-vein injection, across regions and time points) was 1.2 to 4.4 SUV, the “Ex vivo biodistribution, Cerebellum” value ([7]; rat, 2 min post iv injection) was 1.87 ± 0.05 SUV and the “Ex vivo biodistribution, Cortex” value ([7]; rat, 2 min post iv injection) was 2.22 ± 0.06 SUV. For the same compound, the “Ex vivo biodistribution, Hypothalamus” value ([7]; rat, 2 min post iv injection) was 1.29 ± 0.05 SUV, the “Ex vivo biodistribution, Plasma” value ([7]; rat, 2 min post iv injection) was 1.03 ± 0.19 SUV and the “Ex vivo biodistribution, Rest of Brain” value ([7]; rat, 2 min post iv injection) was 1.51 ± 0.08 SUV. For the same compound, the “Ex vivo biodistribution, Cerebellum” value ([7]; rat, 15 min post iv injection) was 3.17 ± 0.10 SUV, the “Ex vivo biodistribution, Cortex” value ([7]; rat, 15 min post iv injection) was 3.64 ± 0.24 SUV and the “Ex vivo biodistribution, Hypothalamus” value ([7]; rat, 15 min post iv injection) was 1.96 ± 0.10 SUV. The “Ex vivo biodistribution, Plasma” value ([7]; rat, 15 min post iv injection) was 0.33 ± 0.04 SUV, the “Ex vivo biodistribution, Rest of Brain” value ([7]; rat, 15 min post iv injection) was 2.44 ± 0.07 SUV and the “Ex vivo biodistribution, Cerebellum” value ([7]; rat, 40 min post iv injection) was 3.56 ± 0.10 SUV. The “Ex vivo biodistribution, Cortex” value ([7]; rat, 40 min post iv injection) was 4.11 ± 0.30 SUV, the “Ex vivo biodistribution, Hypothalamus” value ([7]; rat, 40 min post iv injection) was 2.18 ± 0.20 SUV and the “Ex vivo biodistribution, Plasma” value ([7]; rat, 40 min post iv injection) was 0.12 ± 0.01 SUV. For the same compound, the “Ex vivo biodistribution, Rest of Brain” value ([7]; rat, 40 min post iv injection) was 2.77 ± 0.24 SUV, the “Ex vivo biodistribution, Cerebellum” value ([7]; rat, 60 min post iv injection) was 3.42 ± 0.34 SUV and the “Ex vivo biodistribution, Cortex” value ([7]; rat, 60 min post iv injection) was 3.92 ± 0.37 SUV. For the same compound, the “Ex vivo biodistribution, Hypothalamus” value ([7]; rat, 60 min post iv injection) was 2.10 ±0.31 SUV, the “Ex vivo biodistribution, Plasma” value ([7]; rat, 60 min post iv injection) was 0.09 ± 0.03 SUV and the “Ex vivo biodistribution, Rest of Brain” value ([7]; rat, 60 min post iv injection) was 2.59 ± 0.19 SUV. The “time at which brain uptake reaches a plateau” value ([7]; rat, post injection) was 40 min, the “parent radiotracer remaining in plasma” value ([8]; 15 min post injection) was 82% and the “parent radiotracer remaining in plasma” value ([8]; 40 min post injection) was 73%. The “parent radiotracer remaining in plasma” value ([8]; 60 min post injection) was 66%, the “lipophilic metabolite, share of total radioactivity present in plasma” value ([8]; later time-points) was 3 – 3.5% and the “SBR (specific to non-specific binding ratio) to FAAH from extraction studies” value (FAAH [9]; rat whole brain, ([95/5]-1)) was greater than 18. For the same compound, the “radioactivity irreversibly bound to brain tissue” value (FAAH [9]; rat, 2 min post injection) was 84%, the extractable brain radioactivity (FAAH [9]; rat, 40 min post injection) was 2% and the “radioactivity in whole brain that is FAAH-bound” value (FAAH [9]; rat, 40 min post injection) was greater than 95%. For the same compound, the “radioactivity irreversibly bound to brain tissue” value (FAAH [9]; rat, 40 min post injection) was 98% and the “radioactivity bound to brain parenchyma” value (FAAH [9]; rat, after ip pre-treatment with URB597 (2 mg/kg)) was 5%.
